The target in data set [1] is Glutamate NMDA receptor (Rattus norvegicus) (UniProt P35439+Q00959+Q00960+Q00961+Q62645+Q8VHN2+Q9R1M7). Kind of data set: Enhanced binding of [3H]MK-801 to N-methyl-D-aspartate glutamate receptor in presence of spermine. Type of data set: protein-complex assay. A digest of the protocol: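 Forebrain membranes (minus cerebellum and brainstem) from adult male Sprague–Dawley rats, prepared by buffy-coat centrifugation in 5 mM HEPES/4.5 mM Tris pH 7.6 with EDTA washes, then stored frozen. About 50 μg protein incubated with [³H]MK-801 (final 4–4.5 nM) plus spermine, without added glutamate or glycine, for 2 h at room temperature. Filtered on polyethylenimine-soaked glass fiber filters. Nonspecific binding defined with 100 μM PCP; counted by scintillation.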

Data set [2] is described as follows: Partition coefficient (logP).
A short description of data set [3]: Dissociation constant (pK2).
Data set [4] can be described thus: Dissociation constant (pK1).

For `NCCCNCCO`, the Sp Max in data set [1] came out at 16%. Besides, the ΔpK in data set [2] was 2.09. For the same molecule, the figures for the pKa in data set [3] and in data set [4] were 8.19 and 10.3, respectively.

`CC1(C)CC(NCCO)CC(C)(C)N1` returned a ΔpK in data set [2] of 3.1. In addition, the pKa was determined as 7.42 in data set [3] and 10.5 in data set [4].

In the case of `C=CCN(CC=C)CCCN(CC=C)CC=C`, the ΔpK in data set [2] worked out at 1.84. Also, the pKa amounted to 6.96 in data set [3] and 8.8 in data set [4].

`OCCNC1CCN(Cc2ccccc2)CC1` had a ΔpK in data set [2] of 2.57. The results for the pKa in data set [3] and in data set [4] were 6.67 and 9.24, respectively.

For `NC1CCN(Cc2ccccc2)CC1`, the ΔpK in data set [2] came out at 2.74. Also, the pKa came out at 7.05 in data set [3] and 9.79 in data set [4].

In turn, `CN(C)CC(C)(C)CN` came in with a ΔpK in data set [2] of 3.15. Besides, the values for the pKa in data set [3] and in data set [4] were 7.13 and 10.3, respectively.

As to `NCCCN`, the Sp Max in data set [1] came to 22%. In data set [2], this molecule yielded a ΔpK of 1.86. Further, the pKa in data set [3] was determined as 8.69; in data set [4], 10.6.

As for `CC1(C)CC(N)CC(C)(C)N1`, in data set [2], the ΔpK came out at 2.73. In addition, the figures for the pKa in data set [3] and in data set [4] were 7.9 and 10.6, respectively.

Turning to `CN1CC2CC1C[C@@H](N)C2` (stereo not given in full), the Sp Max in data set [1] was 8%.

Turning to `CNC1CCN(C)CC1`, the Sp Max in data set [1] came out at 2%. In data set [2], the ΔpK was 2.75. The pKa in data set [3] amounted to 7.34; in data set [4], 10.1.

For the molecule `CC(C)(CN)CN`, in data set [1], the Sp Max was determined as 5%. The same molecule gave a ΔpK in data set [2] of 2.37. Besides, the pKa in data set [3] is 7.81; in data set [4] it was 10.2.

For the molecule `CN1CC2CC1C[C@H](N)C2` (stereo not given in full), the Sp Max in data set [1] is 13%.

In the case of `C1CCN(C2CCNCC2)CC1` [[1,4']Bipiperidinyl], in data set [2], the ΔpK stood at 2.76. Also, the figures for the pKa in data set [3] and in data set [4] were 7.97 and 10.7, respectively.

With `CN(C)C1CCNCC1`, the Sp Max in data set [1] was 44%. The molecule also registered a ΔpK in data set [2] of 2.95. Moreover, the pKa in data set [3] amounted to 7.71; in data set [4], 10.7.

`NC1CCNCC1`: the Sp Max in data set [1] amounted to 12%. Further, the ΔpK in data set [2] was 2.53. Besides, the pKa in data set [3] came to 8.1; in data set [4] it was 10.6.

Consider `CN(C)CCCN(C)C`, for which the Sp Max in data set [1] came out at 22%. Besides, the pKa was 7.77 in data set [3] and 9.81 in data set [4].

In data set [2], `CN(C)C1CC(C)(C)NC(C)(C)C1` came in with a ΔpK of 2.89. The pKa in data set [3] was found to be 7.67; in data set [4], 10.6.

`CNCCCN`: the Sp Max in data set [1] is 15%. This molecule showed a ΔpK in data set [2] of 2.01. Besides, the pKa in data set [3] is 8.66; in data set [4], 10.7.

`NCC(O)CN`: in data set [1], the Sp Max amounted to 35%. The molecule further came in with a ΔpK in data set [2] of 1.54. Also, the pKa in data set [3] was 8.14.

In the case of `NCC(=O)CN`, in data set [1], the Sp Max turned out to be 72%. The molecule further gave a ΔpK in data set [2] of 1.43. In addition, the pKa in data set [3] is 6.89; in data set [4], 8.32.

For `CNCC(C)CNC`, in data set [1], the Sp Max is 11%. Further, in data set [2], the ΔpK is 2.26. Further, the pKa in data set [3] amounted to 8.29; in data set [4], 10.6.

In turn, `C1CCN(CCCN2CCCCC2)CC1` gave a ΔpK in data set [2] of 2.06. Besides, the pKa was 8.33 in data set [3] and 10.4 in data set [4].

Take `CNCCCNC`: in data set [1], the Sp Max stood at 16%. This molecule yielded a ΔpK in data set [2] of 2.02. Further, the pKa in data set [3] is 8.68; in data set [4], 10.7.

For the origin of these results see ChEMBL document CHEMBL1131499, “Molecular features associated with polyamine modulation of NMDA receptors” (J Med Chem, 1998).
